Source: PubChem BioAssay
V1aR counter: counter-screen for oxytocin receptor agonists: human V1a receptor agonists | hit rate 0.25% among 320,000 | AID 2797 | P37288 | CHO-V1R cells, Fluo-8 calcium fluorescence, agonist mode; 0% DMSO, 100% 3 nM vasopressin | activation, % at 3 µM;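 active = activation above the mean activation of all tested compounds plus 3 SD, per screening run, cut at about 20% in these data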;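 note: signal is peak over basal fluorescence ratio across a 100 second FLIPR read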
Target sequence (P37288 whole entry, looked up): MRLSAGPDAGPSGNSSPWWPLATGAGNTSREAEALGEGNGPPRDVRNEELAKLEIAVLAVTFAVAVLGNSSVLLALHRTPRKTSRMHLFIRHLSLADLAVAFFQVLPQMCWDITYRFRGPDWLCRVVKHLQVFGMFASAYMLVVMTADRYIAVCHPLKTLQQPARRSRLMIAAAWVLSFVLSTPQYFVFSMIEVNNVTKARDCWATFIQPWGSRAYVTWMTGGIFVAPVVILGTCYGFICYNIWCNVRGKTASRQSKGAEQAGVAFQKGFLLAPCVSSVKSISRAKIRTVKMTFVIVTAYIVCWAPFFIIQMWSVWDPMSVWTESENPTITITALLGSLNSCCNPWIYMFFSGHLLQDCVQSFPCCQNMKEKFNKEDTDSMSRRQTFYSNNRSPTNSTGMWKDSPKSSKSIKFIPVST
TRPML3 agonist: human mucolipin-3 channel agonism; Q8TDD5; activation, % at 3 µM; HEK293 TRPML3-YFP, Fluo-8 calcium fluorescence; 100% = the carbachol control signal; hit rate 0.29% among 220,000;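 active = activation above its plate's cutoff, the mean activation of the plate's test wells plus 3 SD, cut at about 12% in these data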
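system = HEK293 cells stably carrying human TRPML3-YFP | doses = one concentration, 3 µM nominal, 0.3% DMSO | timing = dye loading 1 h 37 °C then 30 min ambient, 125 s read | detection = Fluo-8 calcium dye fluorescence, ex 470-495, em 515-575 nm | benchmarks = high control carbachol 87 µM, low control DMSO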
OXTR potentiator: potentiates the human oxytocin receptor response. P30559. CHO-OTR cells, Fluo-8 calcium fluorescence, potentiator mode; 0% = oxytocin EC15, 100% = EC100. activation, % at 3 µM. AID 2445. hit rate 0.061% among 320,000;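 active = activation above that plate's cutoff, the mean activation of tested compounds plus 3 SD, cut at about 6.6% in these data, passing the limit was not always enough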
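System: human OTR in CHO cells / Also added: sub-maximal oxytocin, roughly EC15 / Control set: EC15 oxytocin low, 75 nM oxytocin high / Schedule: 6 min compound pre-incubation at room temperature, 100 s kinetic read / Compound: single-point 3.0 µM / Replication: singlicate / Technique: Fluo-8 calcium dye fluorescence / Read-out basis: % activation of max/min ratio relative to oxytocin controls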
OXTR agonist: activates the human oxytocin receptor. P30559. CHO-OTR cells, Fluo-8 calcium fluorescence; normalized: DMSO 0%, oxytocin 100%. activation, % at 3 µM. hit rate 0.32% among 320,000. AID 2435;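 active = activation above the mean of all tested compounds plus 3 SD, cutoff set per screening run, cut at about 20% in these data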;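 note: peak over basal fluorescence ratio from a 100 s FLIPR kinetic read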
TRPN1 ag: activates the zebrafish TRPN1 channel; HEK293 zebrafish TRPN1-YFP, Fluo-8 calcium fluorescence; 100% = response to 87 µM carbachol; activation, % at 3 µM; hit rate 0.18% among 220,000;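 active = activation above its plate's cutoff, the mean activation of test wells on that plate plus 3 SD, cut at about 19% in these data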
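Control set: carbachol 87 µM as high control, DMSO as low control; system: HEK293 stable line with zebrafish TRPN1-YFP; read-out: % activation versus carbachol response; detection: intracellular calcium fluorescence with Fluo-8; doses: single test compound dose, 3 µM nominal, 0.3% DMSO; schedule: dye 1 h 37 °C plus 30 min RT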
TRPN1 ag 2: zebrafish TRPN1 agonism as TRPML3 agonist counter-screen. HEK293 zebrafish TRPN1-YFP, Fluo-8 calcium fluorescence; scaled: carbachol wells 100%, DMSO wells 0%. activation, % at 3 µM. shares compounds with TRPML3 agonist. hit rate 10% among 310;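 active = mean activation over replicates above a set limit taken from the earlier TRPN1 channel primary screen, cut at about 19% in these data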
TRPML3 ag conf: confirmation of human TRPML3 channel agonists; activation, % at 3 µM; shares compounds with TRPML3 agonist; AID 1526; HEK293 TRPML3-YFP, Fluo-8 calcium fluorescence; 100% set by carbachol, 0% by DMSO; hit rate 80% among 310;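 active = activation above a set limit derived from the earlier primary screen, cut at about 12% in these data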
OXTR ag confirm: human OXTR agonism, confirmation | CHO-OTR cells, Fluo-8 calcium fluorescence, agonist | activation, % at 3 µM | AID 434963 | shares compounds with OXTR agonist | hit rate 20% among 390;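 active = mean activation above about 20% derived from the earlier single-dose screen, limit read from the data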;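 note: peak over minimum fluorescence ratio per well during a 100 second FLIPR read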
V1aR counter 3x: activates V1a receptor in oxytocin agonist counter-screen; shares compounds with OXTR agonist; CHO-V1R cells, Fluo-8 calcium fluorescence; activation, % at 3 µM; hit rate 10% among 390;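 active = mean activation over triplicate exceeds the hit threshold set in the earlier primary screen, cut at about 20% in these data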;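 note: peak over basal fluorescence ratio within a 100 second read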
V1R ag confirm: confirmation of human vasopressin V1a receptor agonists; shares compounds with V1aR counter; CHO-V1R cells, Fluo-8 calcium fluorescence, agonist; activation, % at 3 µM; hit rate 20% among 180;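 active = average activation exceeds primary screen hit cutoff, cut at about 21% in these data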;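 note: peak over basal fluorescence ratio during a 100 s FLIPR read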
OXTR counter: counter-screen for V1a receptor agonists: oxytocin receptor agonists. hit rate 10% among 180. AID 434969. activation, % at 3 µM. CHO-OTR cells, Fluo-8 calcium fluorescence, agonist. shares compounds with V1aR counter;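 active = mean activation over three repeats above the cutoff from the earlier oxytocin receptor agonist screen, cut at about 20% in these data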;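 note: peak over minimum fluorescence ratio within a 100 second FLIPR read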
Large screens that a line does not name were inactive (follow-up assays come after a bar, where shown). Compounds with a hit are over-represented: about 0.55% of the library has one in this group of screens.

Cc1ccc(CNC(=O)c2cccc3c2C(=O)c2ccc(N4CCOCC4)cc2S3(=O)=O)cc1	none (no result: TRPML3 agonist, TRPN1 ag)
O=S(=O)(c1ccc(Cl)cc1Br)N1CCCCC1	TRPML3 agonist 15 | TRPN1 ag 2 inactive | TRPML3 ag conf 27
Cc1cccc(C)c1NC(=O)CCCN1C(=O)C(c2ccccc2)Oc2cccnc21 (configuration not stated)	none (no result: TRPML3 agonist, TRPN1 ag)
CC(=O)NNC(=S)NC(=O)c1ccc(C)cc1	none
CCOc1ccccc1N(CC(=O)NC1CCCCC1)C(=O)c1nsc(Cl)c1Cl	TRPML3 agonist 42.9 | TRPN1 ag 2 inactive | TRPML3 ag conf 36.2
COC(=O)C1(C(C[N+](=O)[O-])c2ccco2)C(=O)NCC1c1ccccc1 (configuration not stated)	TRPML3 agonist 16.7 | TRPN1 ag 2 inactive | TRPML3 ag conf 22.9
O=c1cc(C(F)(F)F)[nH]c2c(C(F)(F)F)cccc12	TRPML3 agonist 14.6 | TRPN1 ag 2 29.0 | TRPML3 ag conf 12.5
O=C1c2cccc3c(N4CCCCC4)ccc(c23)C(=O)N1CCO	V1aR counter 22.3, TRPML3 agonist 12.8 | TRPN1 ag 2 inactive | TRPML3 ag conf inactive | V1R ag confirm 31.7 | OXTR counter inactive
Cc1onc(-c2ccccc2)c1C(=O)NNC(=O)c1ccccc1	none (no result: TRPML3 agonist, TRPN1 ag)
COc1ccc(N2C(=O)CC(N3CCN(S(=O)(=O)c4c(C)cc(C)cc4C)CC3)C2=O)cc1 (configuration not stated)	none (no result: TRPML3 agonist, TRPN1 ag)
COCCCNC(=O)Cc1c(C)c2c(cc(C)c3c(C(C)(C)C)coc32)oc1=O	none (no result: TRPML3 agonist, TRPN1 ag)
Cc1cccc(N(CC(=O)NC2CCCC2)C(=O)c2nsc(Cl)c2Cl)c1C	none
CCc1cccc(NC(=O)CCCn2c(=O)[nH]c3ccsc3c2=O)c1	none (no result: TRPML3 agonist, TRPN1 ag)
O=S(=O)(Nc1ccccc1N1CCCCC1)c1ccc(F)cc1F	TRPML3 agonist 16 | TRPN1 ag 2 inactive | TRPML3 ag conf inactive
O=c1cc(C(F)(F)F)[nH]c2ccc(OC(F)(F)F)cc12	TRPML3 agonist 11.8 | TRPN1 ag 2 26.4 | TRPML3 ag conf inactive
COc1cc(C(=O)NC(=S)NNC(=O)[C@H]2C[C@@H]2c2ccccc2)cc(OC)c1OC	TRPML3 agonist 13.9, OXTR agonist 27.6 | TRPN1 ag 2 25.1 | TRPML3 ag conf 32.6 | OXTR ag confirm inactive | V1aR counter 3x inactive
CCCC(=O)Nc1nc(C(=O)OCC)cs1	none
O=S(=O)(N1CCCCC1)N1CCN(c2cc(Cl)ccc2Cl)CC1	TRPML3 agonist 19 | TRPN1 ag 2 inactive | TRPML3 ag conf 96
CN(CC(=O)NCc1ccco1)CC(=O)Nc1c(Cl)cccc1Cl	none (no result: TRPML3 agonist, TRPN1 ag)
CC1(C)Cc2cccc(Oc3ccc(S(=O)(=O)N4CCCCC4)cn3)c2O1	TRPML3 agonist 19.6 | TRPN1 ag 2 inactive | TRPML3 ag conf 29.6
C=CCOC(=O)C1=C[C@H](c2coc3ccccc3c2=O)C[C@H](OCCCCO)O1	none (no result: TRPML3 agonist, TRPN1 ag)
Cc1cc(C(C)(C)C)oc1C(=O)N(CC(=O)NC1CCCC1)Cc1ccccc1Cl	TRPML3 agonist 33 | TRPN1 ag 2 inactive | TRPML3 ag conf 34
CCC1CCCCN1S(=O)(=O)c1ccccc1[N+](=O)[O-] (configuration not stated)	TRPML3 agonist 22 | TRPN1 ag 2 inactive | TRPML3 ag conf 22
COc1cccc(CN(CC2CCCO2)S(=O)(=O)c2ccc(S(=O)(=O)N(C)C)cc2)c1 (configuration not stated)	TRPML3 agonist 14 | TRPN1 ag 2 inactive | TRPML3 ag conf 17
